In general, T/C refers to the result in the treated group divided by that in the control group, in per cent.

In one test the test system is Mus musculus. The test is described as follows: Percent change in the weight after administering a dose of 100 mg/kg to mice bearing L1210 leukemia. The format is functional. Summed up: (§1)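 L1210 ascites cells were propagated in CDF₁ mice and 0.1 mL of a suspension at 10⁶ cells/mL in isotonic saline was implanted ip. Compound was given ip once daily for 6 consecutive days starting 24 h after implantation, as a fine suspension in Tween 80/saline (0.5 mL). Groups of five were used, with vehicle controls. The read-out was average body-weight change from onset to end of therapy.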
With `CN(NS(=O)(=O)c1ccccc1)S(=O)(=O)c1ccccc1`, the Average weight change is on record as -5.2%.

Turning to `Cc1ccc(S(=O)(=O)NN(C)S(=O)(=O)c2ccc(C)cc2)cc1`, the Average weight change is on record as 0.8%.

Take `O=S(=O)(NNS(=O)(=O)c1ccccc1)c1ccccc1`: the Average weight change came to 5.8%.

For `COc1ccc(S(=O)(=O)NN(C)S(=O)(=O)c2ccc(OC)cc2)cc1`, the Average weight change is -1.6%.

As to `CN(NS(=O)(=O)c1ccc(Cl)cc1)S(=O)(=O)c1ccc(Cl)cc1`, the Average weight change came to 1.3%.

As to `CN(NS(=O)(=O)c1ccc2ccccc2c1)S(=O)(=O)c1ccc2ccccc2c1`, the Average weight change is -3.3%.

On to `CN(NC(=O)c1ccccc1)C(=O)c1ccccc1`, for which the Average weight change was -2%.

In a further test the test system is Mus musculus. In words: Percent change in the weight after administering a dose of 150 mg/kg to mice bearing L1210 leukemia. It is filed as functional. The method, boiled down:
as §1
For the compound `CN(NS(=O)(=O)c1ccccc1)S(=O)(=O)c1ccccc1`, the Average weight change is -13.5%.

In the case of `O=S(=O)(NNS(=O)(=O)c1ccccc1)c1ccccc1`, the Average weight change turned out to be 0.8%.

Consider `COc1ccc(S(=O)(=O)NN(C)S(=O)(=O)c2ccc(OC)cc2)cc1`, for which the Average weight change worked out at 4.1%.

On to `CN(NS(=O)(=O)c1ccc(Cl)cc1)S(=O)(=O)c1ccc(Cl)cc1`, for which the Average weight change turned out to be 6.9%.

As for `CN(NS(=O)(=O)c1ccc2ccccc2c1)S(=O)(=O)c1ccc2ccccc2c1`, the Average weight change was found to be 4.1%.

On to `CN(NC(=O)c1ccccc1)C(=O)c1ccccc1`, for which the Average weight change is -2%.

A further test deals with Mus musculus. In words: Percent change in the weight after administering a dose of 50 mg/kg to mice bearing L1210 leukemia. The format is functional. Summed up:
as §1
Take `CN(NS(=O)(=O)c1ccccc1)S(=O)(=O)c1ccccc1`: the Average weight change was -4.8%.

As to `Cc1ccc(S(=O)(=O)NN(C)S(=O)(=O)c2ccc(C)cc2)cc1`, the Average weight change came out at 3.7%.

For `O=S(=O)(NNS(=O)(=O)c1ccccc1)c1ccccc1`, the Average weight change is reported as -0.3%.

Turning to `COc1ccc(S(=O)(=O)NN(C)S(=O)(=O)c2ccc(OC)cc2)cc1`, the Average weight change was 1.9%.

Consider `CN(NS(=O)(=O)c1ccc(Cl)cc1)S(=O)(=O)c1ccc(Cl)cc1`, for which the Average weight change is 4%.

As to `CN(NS(=O)(=O)c1ccc2ccccc2c1)S(=O)(=O)c1ccc2ccccc2c1`, the Average weight change was found to be 3%.

With `CN(NC(=O)c1ccccc1)C(=O)c1ccccc1`, the Average weight change turned out to be 2.5%.

The test system of the next test is Mus musculus. In words: Average survival time of control mice bearing L1210 leukemia at a dose 50 mg/kg. It is filed as functional. Summed up: (§2)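 L1210 ascites cells passaged in CDF1 mice, taken from 7-day donors, spun, diluted 10-fold in isotonic saline and set to 10^6 cells/mL by Coulter count; 0.1 mL given ip. Compound suspended in 2–3 drops 20% aqueous Tween 80 plus isotonic saline, 0.5 mL ip once daily for 6 days from 24 h after implant. Groups of five; vehicle-injected controls. %T/C = treated/control mean survival ×100.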
The compound `CN(NS(=O)(=O)c1ccccc1)S(=O)(=O)c1ccccc1` registered a Survival time of 9 days.

`Cc1ccc(S(=O)(=O)NN(C)S(=O)(=O)c2ccc(C)cc2)cc1` had a Survival time of 9.5 days.

Take `O=S(=O)(NNS(=O)(=O)c1ccccc1)c1ccccc1`: the Survival time was 9.5 days.

For the compound `COc1ccc(S(=O)(=O)NN(C)S(=O)(=O)c2ccc(OC)cc2)cc1`, the Survival time was 9 days.

The compound `CN(NS(=O)(=O)c1ccc(Cl)cc1)S(=O)(=O)c1ccc(Cl)cc1` showed a Survival time of 9.5 days.

In the case of `CN(NS(=O)(=O)c1ccc2ccccc2c1)S(=O)(=O)c1ccc2ccccc2c1`, the Survival time amounted to 9 days.

The compound `CN(NC(=O)c1ccccc1)C(=O)c1ccccc1` registered a Survival time of 9.5 days.

The test system of a further test is Mus musculus. In words: Average survival time of mice bearing L1210 leukemia at a dose 50 mg/kg. The format is functional. The method, boiled down:
as §2
For `Cc1ccc(S(=O)(=O)NN(C)S(=O)(=O)c2ccc(C)cc2)cc1`, the Survival time is 14 days.

Another test concerns Mus musculus. The test is described as follows: Average survival time of treated mice bearing the L1210 leukemia at a dose 100 mg/kg. It is filed as functional. The method, boiled down:
as §2
The compound `O=S(=O)(NNS(=O)(=O)c1ccccc1)c1ccccc1` registered a Survival time of 9.2 days.

`CN(NC(=O)c1ccccc1)C(=O)c1ccccc1`: the Survival time was found to be 9.2 days.

The test system of the next test is Mus musculus. The test is described as follows: Average survival time of treated mice bearing the L1210 leukemia at a dose 150 mg/kg. The format is functional. The method, boiled down: as §2
`CN(NS(=O)(=O)c1ccccc1)S(=O)(=O)c1ccccc1` displayed a Survival time of 9.4 days.

Turning to `O=S(=O)(NNS(=O)(=O)c1ccccc1)c1ccccc1`, the Survival time was 9.6 days.

`CN(NS(=O)(=O)c1ccc2ccccc2c1)S(=O)(=O)c1ccc2ccccc2c1` had a Survival time of 9 days.

Turning to `CN(NC(=O)c1ccccc1)C(=O)c1ccccc1`, the Survival time worked out at 9.2 days.

A further test relates to Mus musculus. The test is described as follows: Average survival time of treated mice bearing the L1210 leukemia at a dose 50 mg/kg. The format is functional. Summed up:
as §2
The compound `O=S(=O)(NNS(=O)(=O)c1ccccc1)c1ccccc1` displayed a Survival time of 9.2 days.

In the case of `CN(NS(=O)(=O)c1ccc(Cl)cc1)S(=O)(=O)c1ccc(Cl)cc1`, the Survival time is 11.4 days.

As to `CN(NC(=O)c1ccccc1)C(=O)c1ccccc1`, the Survival time came to 9.2 days.

In a further test the test system is Mus musculus. The test is described as follows: Percentage of average survival time of control/treated mice bearing P388 leukemia at a dose 150 mg/kg. The format is functional.
On to `COc1ccc(S(=O)(=O)NN(C)S(=O)(=O)c2ccc(OC)cc2)cc1`, for which the T/C was 136%.

The next test has as its system Mus musculus. The test is described as follows: Percentage of average survival time of control/treated mice bearing sarcoma 180 at a dose 50 mg/kg. It is filed as functional.
For `Cc1ccc(S(=O)(=O)NN(C)S(=O)(=O)c2ccc(C)cc2)cc1`, the T/C is on record as 197%.

The next test concerns Mus musculus. The test is described as follows: Percentage of average survival time of control/treated mice bearing the L1210 leukemia at a dose 100 mg/kg. It is filed as functional. Summed up: as §2
As to `O=S(=O)(NNS(=O)(=O)c1ccccc1)c1ccccc1`, the T/C is on record as 97%.

The compound `CN(NS(=O)(=O)c1ccc(Cl)cc1)S(=O)(=O)c1ccc(Cl)cc1` yielded a T/C of 124%.

`CN(NC(=O)c1ccccc1)C(=O)c1ccccc1` gave a T/C of 97%.

For another test, the system named is Mus musculus. In words: Percentage of average survival time of control/treated mice bearing the L1210 leukemia at a dose 150 mg/kg. It is filed as functional. The method, boiled down:
as §2
In the case of `O=S(=O)(NNS(=O)(=O)c1ccccc1)c1ccccc1`, the T/C turned out to be 101%.

`CN(NC(=O)c1ccccc1)C(=O)c1ccccc1` returned a T/C of 97%.

A further test relates to Mus musculus. In words: Percentage of average survival time of control/treated mice bearing the L1210 leukemia at a dose 50 mg/kg. The format is functional. The method, boiled down: as §2
Consider `O=S(=O)(NNS(=O)(=O)c1ccccc1)c1ccccc1`, for which the T/C is on record as 97%.

For `CN(NS(=O)(=O)c1ccc(Cl)cc1)S(=O)(=O)c1ccc(Cl)cc1`, the T/C turned out to be 120%.

Compound `CN(NC(=O)c1ccccc1)C(=O)c1ccccc1` gave a T/C of 97%.

The test system of a further test is Mus musculus. In words: Percentage of average survival time of control/treated mice bearing sarcoma 180 at a dose 100 mg/kg. It is filed as functional.
`CN(NS(=O)(=O)c1ccccc1)S(=O)(=O)c1ccccc1` had a T/C of 203%.

These data come from ChEMBL document CHEMBL1122985, “Synthesis and evaluation of N,N'-bis(arylsulfonyl)hydrazines as antineoplastic agents” (1985).
